# Experimental data from different studies.
# KCNH2: Voltage-gated inwardly rectifying potassium channel KCNH2 (KCNH2, Homo sapiens, UniProt Q12809)
# ABCB11: Bile salt export pump (ABCB11, Homo sapiens, UniProt O95342)
SMILES,tested on,assay,test system,conditions,endpoint,result
COc1ccc2c(c1)CN(C(=O)CCN1CCC(Cc3ccccc3)CC1)CC[S@@+]2[O-],,,"male human, plasma","intravenous, 0.4 mg/kg, healthy volunteers",Tmax,0 h
NC(=O)c1ncn([C@@H]2O[C@H](CO)[C@@H](O)[C@H]2O)n1,RD,"cell growth or viability, MTT",,,CC50,104 µM
COc1nc(-c2cccc(-c3ccccc3)c2C)ccc1CNCCNC(=O)CCCCCCCCCCC(=O)N1CCN(CCNC(=O)c2cc3c(=O)n4cccc(C)c4nc3n(CCc3cccs3)c2=N)CC1,,,"male Sprague-Dawley rat, plasma","intraperitoneal, 4 mg/kg",MRT(0-inf),7.2 h
CC(=O)N1CCC(C(=O)N2CCN3C(=O)c4cc(-c5ccccc5)ccc4NC(=O)C3C2)CC1 (stereo not shown),KCNH2,"ion current, inhibitor, patch clamp",HEK293,100 µM,inhibition,56.8%
C[C@H]1Oc2cc(cnc2N)-c2c(nn(C)c2C#N)CN(C)C(=O)c2ccc(F)cc21,,,"Sprague-Dawley rat, plasma","intravenous, 1 mg/kg, single dose",MRT(0-inf),4.96 h
COc1cc(N)c(Cl)cc1C(=O)NC1CCN(CCCOc2ccc(F)cc2)CC1OC (stereo not shown),KCNH2,"ion current, inhibitor, patch clamp",HEK293,"10 nM, pH 7.4",inhibition,39%
CN1C[C@H](COc2nccc3c(NCc4ccco4)cc(Cl)nc23)OC1=O,KCNH2,"ion current, inhibitor",HEK293,1 µM,inhibition,8.8%
CC(C)n1ncc2c(C(=O)NCC3(C)CNC3)cc(C3CC3)nc21,RD,"cell growth or viability, neutral red",,,CC50,> 100 µM
N[C@H]1C(O)O[C@H](CO)[C@@H](O)[C@@H]1O (stereo partly shown),Caco-2,"cell growth or viability, CCK-8",,50 mM,viability,97.9%
NC/C(=C\F)COc1cccc(Cn2c(=S)[nH]c(=O)c3[nH]cnc32)c1,ABCB11,"transporter uptake, inhibitor, radiometric",,30 µM,inhibition,< 50%
COc1cccc(OC)c1-c1cc(C(=O)NC2(C(=O)O)C3CC4CC(C3)CC2C4)nn1-c1ccc(C(=O)N(C)CCCN(C)CCCN(C)C(=O)CN2CCN(CC(=O)[O-])CCN(CC(=O)[O-])CCN(CC(=O)[O-])CC2)cc1C(C)C.[177Lu+3] (stereo not shown),HT-29,,bone,"4 h, tumour-bearing",tracer uptake,1.8 %ID/g
CCOC(=O)C1=C(CN2CCC[C@@H]2C(=O)Nc2ccc(B(O)O)cc2)NC(c2nccs2)=N[C@H]1c1ccc(F)cc1Br,KCNH2,"ion current, inhibitor, patch clamp",HEK293,"30 µM, pH 7.4",inhibition,83%
O=C(COc1ccc(Cl)cc1)NC12CC(c3nnc([C@H]4C[C@@H](OC(F)(F)F)C4)o3)(C1)C2,,,"human, plasma","oral, 45 mg, multiple doses, once daily, steady state, healthy volunteers",Tmax,4.03 h
CC(C)NC(=O)COc1cccc(-c2nc(Nc3ccc4[nH]ncc4c3)c3ccccc3n2)c1,ABCB11,"transporter uptake, inhibitor, radiometric",,,IC50,> 1 µM
CC(C)n1cc(C#N)c2cc(-n3cc(C(=O)O)cn3)ccc21,,,"human, plasma","oral, 50 mg, single dose, fasted, healthy volunteers",Tmax,2.75 h
Cn1c(=O)c2[nH]cnc2n(C)c1=O,,,"male Sprague-Dawley rat, plasma","intravenous, 22.5 mg/kg",MRT(0-t),2.61 h
